According to PubChem BioAssay AID623874 (Vanderbilt Specialized Chemistry Center, 2012):
Active and inactive are the calls of the source.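 Rule for the calls: active = glutamate fold shift at least 2 as enhancer or at most 0.5 as blocker, actives on both sides; inactive = the rest.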

Molecular target: Metabotropic glutamate receptor 1 (Rattus norvegicus) (UniProt P23385)
Assay: off-target mGlu1 activity of candidates – cell-based, calcium flux, rat, selectivity assay for mGlu4 PAM lead optimization, SAR follow-up (AID 623874)
Conditions: rat mGlu1 cells, Fluo-4 calcium flux, glutamate CRC shift; at 10 µM
Summary of the method: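 test system = Fluo-4-loaded cells | medium = HEPES-buffered HBSS plus probenecid, pH 7.3 | dosing = single test compound dose, 10 µM final | reagent = glutamate as agonist, added after test compound | measured by = Fluo-4 calcium fluorescence | timing = ~2.5 min compound exposure before agonist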

Chain of Metabotropic glutamate receptor 1 (Rattus norvegicus) (P23385 whole entry, looked up): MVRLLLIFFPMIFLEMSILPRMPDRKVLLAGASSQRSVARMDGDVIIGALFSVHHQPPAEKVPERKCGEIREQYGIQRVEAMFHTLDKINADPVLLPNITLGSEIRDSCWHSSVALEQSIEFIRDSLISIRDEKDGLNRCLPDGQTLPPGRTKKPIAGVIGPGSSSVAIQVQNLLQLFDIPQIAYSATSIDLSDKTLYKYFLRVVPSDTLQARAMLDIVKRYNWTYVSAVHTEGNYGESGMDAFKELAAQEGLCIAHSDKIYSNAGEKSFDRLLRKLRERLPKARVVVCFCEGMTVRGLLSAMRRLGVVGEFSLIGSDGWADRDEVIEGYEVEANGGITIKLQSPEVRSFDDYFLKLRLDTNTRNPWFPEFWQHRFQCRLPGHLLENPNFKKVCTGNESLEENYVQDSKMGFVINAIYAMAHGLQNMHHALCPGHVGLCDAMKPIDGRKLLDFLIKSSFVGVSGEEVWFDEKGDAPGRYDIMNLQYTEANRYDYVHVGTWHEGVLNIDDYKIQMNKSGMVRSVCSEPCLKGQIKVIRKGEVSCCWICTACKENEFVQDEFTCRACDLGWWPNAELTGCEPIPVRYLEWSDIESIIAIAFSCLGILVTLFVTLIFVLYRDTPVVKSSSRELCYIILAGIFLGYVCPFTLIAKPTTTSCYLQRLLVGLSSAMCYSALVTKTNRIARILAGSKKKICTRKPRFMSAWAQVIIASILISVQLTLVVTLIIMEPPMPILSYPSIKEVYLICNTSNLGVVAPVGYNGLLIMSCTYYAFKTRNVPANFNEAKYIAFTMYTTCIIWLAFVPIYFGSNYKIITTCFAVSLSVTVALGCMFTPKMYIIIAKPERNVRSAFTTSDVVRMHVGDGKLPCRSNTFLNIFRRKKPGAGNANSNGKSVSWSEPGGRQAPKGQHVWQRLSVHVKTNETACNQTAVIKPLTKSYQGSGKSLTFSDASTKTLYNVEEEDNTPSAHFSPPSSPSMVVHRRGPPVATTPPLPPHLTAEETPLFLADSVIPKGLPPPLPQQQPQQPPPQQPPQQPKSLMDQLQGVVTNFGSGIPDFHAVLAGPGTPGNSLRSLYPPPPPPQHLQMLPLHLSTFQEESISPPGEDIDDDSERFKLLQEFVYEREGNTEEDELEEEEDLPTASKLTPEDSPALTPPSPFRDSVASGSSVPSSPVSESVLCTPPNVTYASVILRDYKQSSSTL

fold shift: 1.17 (inactive)
SMILES: O=C(Nc1cccc(Cl)c1)c1ccccn1
